Source: ChEMBL document CHEMBL4396885, “Thioether-based 2-aminobenzamide derivatives: Novel HDAC inhibitors with potent in vitro and in vivo antitumor activity” (Eur J Med Chem, 2019)

Experiments:
SMMC-7721 [1] = assay: Antiproliferative activity against human SMMC7721 cells assessed as growth inhibition at 8 uM after 72 hrs by CCK-8 assay relative to control; type: functional; conditions: SMMC-7721, 72 h, read-out: GI
A-375 [2] = assay: Antiproliferative activity against human A375 cells assessed as decrease in cell viability after 72 hrs by CCK-8 assay; type: functional, cell-based; conditions: A-375, 72 h
Outline: (§1)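 Cells grown to 70–85% confluence (A375, A549, HCT116 in RPMI1640; HeLa, SMMC7721 in DMEM; 10% FBS, 37 °C, 5% CO2), seeded 4000/well, dosed after 12 h across a concentration range, incubated 72 h, then CCK-8 for 1 h; absorbance at 450 nm. IC50 as mean ± SD of three separate experiments.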

HCT-116 [3] = assay: Antiproliferative activity against human HCT116 cells assessed as growth inhibition at 2 uM after 72 hrs by CCK-8 assay relative to control; type: functional; conditions: HCT-116, 72 h, read-out: GI
A549 [4] = assay: Antiproliferative activity against human A549 cells assessed as growth inhibition at 8 uM after 72 hrs by CCK-8 assay relative to control; type: functional; conditions: A549, 72 h, read-out: GI
HeLa [5] = assay: Antiproliferative activity against human HeLa cells assessed as growth inhibition at 2 uM after 72 hrs by CCK-8 assay relative to control; type: functional; conditions: read-out: GI
HeLa [6] = assay: Antiproliferative activity against human HeLa cells assessed as growth inhibition at 8 uM after 72 hrs by CCK-8 assay relative to control; type: functional; conditions: read-out: GI
A549 [7] = assay: Antiproliferative activity against human A549 cells assessed as growth inhibition at 2 uM after 72 hrs by CCK-8 assay relative to control; type: functional; conditions: A549, 72 h, read-out: GI
A549 [8] = assay: Antiproliferative activity against human A549 cells assessed as decrease in cell viability after 72 hrs by CCK-8 assay; type: functional, cell-based; conditions: A549, 72 h; outline: as §1
A-375 [9] = assay: Antiproliferative activity against human A375 cells assessed as growth inhibition at 8 uM after 72 hrs by CCK-8 assay relative to control; type: functional; conditions: A-375, 72 h, read-out: GI
SMMC-7721 [10] = assay: Antiproliferative activity against human SMMC7721 cells assessed as growth inhibition at 2 uM after 72 hrs by CCK-8 assay relative to control; type: functional; conditions: SMMC-7721, 72 h, read-out: GI
HCT-116 [11] = assay: Antiproliferative activity against human HCT116 cells assessed as growth inhibition at 8 uM after 72 hrs by CCK-8 assay relative to control; type: functional; conditions: HCT-116, 72 h, read-out: GI
A-375 [12] = assay: Antiproliferative activity against human A375 cells assessed as growth inhibition at 2 uM after 72 hrs by CCK-8 assay relative to control; type: functional; conditions: A-375, 72 h, read-out: GI
SMMC-7721 [13] = assay: Antiproliferative activity against human SMMC7721 cells assessed as decrease in cell viability after 72 hrs by CCK-8 assay; type: functional, cell-based; conditions: SMMC-7721, 72 h; outline: as §1
HeLa [14] = assay: Antiproliferative activity against human HeLa cells assessed as decrease in cell viability after 72 hrs by CCK-8 assay; type: functional, cell-based; outline: as §1
HCT-116 [15] = assay: Antiproliferative activity against human HCT116 cells assessed as decrease in cell viability after 72 hrs by CCK-8 assay; type: functional, cell-based; conditions: HCT-116, 72 h; outline: as §1

SMILES	inhibition of growth at 8 µM (SMMC-7721 [1]) [%]	IC50 (A-375 [2]) [µM]	inhibition of growth at 2 µM (HCT-116 [3]) [%]	inhibition of growth at 8 µM (A549 [4]) [%]	inhibition of growth at 2 µM (HeLa [5]) [%]	inhibition of growth at 8 µM (HeLa [6]) [%]	inhibition of growth at 2 µM (A549 [7]) [%]	IC50 (A549 [8]) [µM]	inhibition of growth at 8 µM (A-375 [9]) [%]	inhibition of growth at 2 µM (SMMC-7721 [10]) [%]	inhibition of growth at 8 µM (HCT-116 [11]) [%]	inhibition of growth at 2 µM (A-375 [12]) [%]	IC50 (SMMC-7721 [13]) [µM]	IC50 (HeLa [14]) [µM]	IC50 (HCT-116 [15]) [µM]
CC(C)(C)c1ccc(SCc2ccc(/C=C/C(=O)Nc3ccccc3N)cc2)cc1	23.6	1.55	6.66	79.8	17.5	9.8	71.5	0.64	35.5	18.3	39	38.4	–	–	–
Nc1ccccc1NC(=O)c1ccc(CSCCc2ccccc2)cc1	77.9	2.86	30.5	84.1	27.7	74.8	44.9	3.25	69.9	28.1	81.3	21.8	4.88	6.43	2.81
Cc1ccc(SCc2ccc(C(=O)Nc3ccccc3N)cc2)cc1	82.7	3.7	74.8	78.3	33.8	79.2	40.5	3.27	67	25.1	84	17.5	3.74	4.25	2.63
Nc1ccccc1NC(=O)c1ccc(CSc2ccc(F)cc2)cc1	81.9	–	13.5	44.5	27.9	79.3	43.4	–	54.3	6.58	90.6	19.4	5.77	5.01	4.01
Nc1ccccc1NC(=O)/C=C/c1ccc(CSc2cccc3ccccc23)cc1	18.3	–	11	71.2	20.6	22.1	59.3	0.83	36	3.7	35.2	1.55	–	–	–
Nc1ccccc1NC(=O)/C=C/c1ccc(CSCCc2ccccc2)cc1	15.8	15.7	18	50.3	0.19	3.57	45.7	1.15	37.4	14.7	10.6	41.9	10.9	–	–
Nc1ccccc1NC(=O)c1ccc(CSc2ccc(Cl)cc2)cc1	16.5	–	17.5	50.4	19.2	51.4	47.3	–	48.6	2.93	76.6	25.2	–	12.7	3.75
CCc1ccc(SCc2ccc(/C=C/C(=O)Nc3ccccc3N)cc2)cc1	19.5	–	3.29	68.6	3.96	20.9	60.7	1.3	58.4	13.2	2.68	5.27	–	–	–
Nc1ccccc1NC(=O)/C=C/c1ccc(CSc2ccc(F)cc2)cc1	15.4	3.67	14.1	59.1	7.09	10.4	51.2	1.19	24.6	18.3	20.2	28.8	–	–	–
COC(=O)c1ccccc1SCc1ccc(C(=O)Nc2ccccc2N)cc1	62.5	3.61	21.8	46.1	29.8	55.5	44.7	–	70.1	18	92	35.1	4.49	6.68	2.78
Cc1ccc(SCc2ccc(/C=C/C(=O)Nc3ccccc3N)cc2)cc1	22.1	–	6.23	48.2	25.4	21.7	43.4	–	31.2	22	4.93	22.9	–	–	–
Nc1ccccc1NC(=O)c1ccc(CSc2cccc(F)c2)cc1	83	3.9	5.5	72.7	22.5	78.4	46.9	–	76.2	18.6	81.3	37.7	3.28	3.24	2.87
CC(C)(C)c1ccc(SCc2ccc(C(=O)Nc3ccccc3N)cc2)cc1	46.1	–	4.81	67	9.73	40.2	38.6	–	33.1	23.6	60.5	2.13	–	–	–
